Consider 15 molecules from ChEMBL document CHEMBL4261652, “Modifying aroylhydrazone prochelators for hydrolytic stability and improved cytoprotection against oxidative stress” (Bioorg Med Chem, 2018).

SMILES strings stand for the structures. Calls of active or inactive are those of the source. The calls are words filed in the database; no cut-off is given here.

Data set [1] in a line: Hydrolytic stability of compound in D2O/2% DMSO-d6 solvent at 200 uM preincubated for 1 hr followed by H2O2 addition measured after 24 hrs by 1H-NMR spectroscopy. It counts as physicochemical. The settings on record: D2O/2% DMSO-d6 with H2O2 added; read-out: Stability.
For data set [2], the system named is ARPE-19. Nature of the data set: Cytotoxicity against human ARPE19 cells up to 100 uM after 24 hrs by CellTiter-Blue assay. Type of data set: cell-based. The following applies: arpe-19, 24 h.
Data set [3] is described as follows: Iron chelating activity of the compound assessed as recovery of calcein fluorescence from calcein-Fe3+ complex at 4 uM preincubated with H2O2 for 12 hrs followed by addition to calcein-Fe3+ complex measured after 2 hrs by fluorescence assay relative to control. The procedure, abridged: (§1)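 Compound at 100 μM in PBS pH 7.4, prepared fresh, either used directly or first incubated 12 h with 5 mM H2O2. Then brought to 4 μM with 2 μM Fe3+-calcein (preformed 4 h from ferric ammonium citrate and calcein) in PBS, equilibrated 2 h at 25 °C; emission read 485/535 nm, as percent of free calcein; n = 3.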

Data set [4] is described as follows: Hydrolytic stability in pH 7.4 PBS buffer at 100 uM by UV-Vis spectrophotometric analysis. Type of data set: physicochemical. The settings on record: pH 7.4, 100 µM, TDE = time-dependent effect. The procedure, abridged: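 UV-Vis monitoring of prochelator in PBS pH 7.4 at 1-min intervals over 30 min in 1-cm quartz cuvettes; hydrazide plus aldehyde (100 μM each) mixtures followed as reference.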

Data set [5] can be described thus: Hydrolytic stability of compound in D2O/5% DMSO-d6 solvent at 200 uM after 1 hr by 1H-NMR spectroscopy. The following applies: read-out: Stability. Type of data set: physicochemical.
For data set [6], the system named is ARPE-19. Briefly: Cytoprotective activity against paraquat-induced oxidative stress in human ARPE19 cells pretreated for 5 hrs followed by paraquat-stimulation and measured after 48 hrs by CellTiter-Blue assay. It counts as functional, cell-based.
In data set [7] the test system is ARPE-19. Nature of the data set: Cytotoxicity against human ARPE19 cells up to 100 uM after 72 hrs by CellTiter-Blue assay. It counts as cell-based. The following applies: arpe-19, 72 h. The procedure, abridged: (§2)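 Confluent ARPE-19 monolayers washed three times with MEM, then exposed 72 h to compound at 5–100 μM in MEM containing up to 1% DMSO; viability by CellTiter-Blue; triplicate runs, standard deviations.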

The nature of data set [8]: Hydrolytic stability in PBS of pH 7.4 assessed as equilibrium constant for hydrolytic product formation after 1 hr measured at 1 min intervals over 30 mins by UV-Vis spectrophotometric analysis. Type of data set: physicochemical. The following applies: buffer, pH 7.4, 1 h. The procedure, abridged:
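K measured by UV-Vis on equilibrated prochelator solutions in PBS pH 7.4 at several starting concentrations. Absorbances at 263 and 321 nm, with extinction coefficients from linear calibration plots, gave equilibrium concentrations of prochelator, hydrazide and aldehyde; K = [INH][FBA]/[prochelator].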

Data set [9] in a line: Iron chelating activity of the compound assessed as recovery of calcein fluorescence from calcein-Fe3+ complex by measuring iron binding constant at 4 uM measured after 2 hrs by fluorescence assay. Summed up:
as §1

Data set [10] relates to ARPE-19. Briefly: Cytoprotective activity against H2O2-induced oxidative stress in human ARPE19 cells at 25 uM pretreated for 5 hrs followed by H2O2-stimulation and measured after 19 hrs by CellTiter-Blue assay. It counts as functional, cell-based. Summed up:
(§3)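 ARPE-19 cells grown to confluence in 1:1 DMEM/F12 with 10% FBS, 37 °C, 5% CO2; washed with MEM, pre-treated 5 h with compound, then H2O2 added to 200 μM final; viability read 19 h later by CellTiter-Blue, as percent of untreated control; triplicate runs, mean ± SD.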

In data set [11] the test system is ARPE-19. Nature of the data set: Cytoprotective activity against paraquat-induced oxidative stress in human ARPE19 cells up to 100 uM pretreated for 5 hrs followed by paraquat-stimulation and measured after 48 hrs by CellTiter-Blue assay. It counts as functional, cell-based.
Data set [12] has as its system ARPE-19. Briefly: Cytoprotective activity against H2O2-induced oxidative stress in human ARPE19 cells at 25 to 50 uM pretreated for 5 hrs followed by H2O2-stimulation and measured after 19 hrs by CellTiter-Blue assay. It counts as functional, cell-based. The procedure, abridged: as §3
Data set [13] in a line: Iron chelating activity of the compound assessed as recovery of calcein fluorescence from calcein-Fe3+ complex by measuring iron binding constant at 4 uM preincubated with H2O2 for 12 hrs followed by addition to calcein-Fe3+ complex measured after 2 hrs by fluorescence assay. Summed up: as §1
A short description of data set [14]: Hydrolytic stability of compound in D2O/5% DMSO-d6 solvent at 500 uM preincubated for 1 hr followed by H2O2 addition measured after 24 hrs by 1H-NMR spectroscopy. It counts as physicochemical. The following applies: D2O/5% DMSO-d6 with H2O2 added; read-out: Stability.
For data set [15], the system named is ARPE-19. Briefly: Cytoprotective activity against paraquat-induced oxidative stress in human ARPE19 cells assessed as cell viability at 100 uM pretreated for 5 hrs followed by paraquat-stimulation and measured after 48 hrs by CellTiter-Blue assay. It counts as functional. The following applies: read-out: Activity.
The subject of data set [16] is ARPE-19. Nature of the data set: Cytotoxicity against human ARPE19 cells assessed as reduction in cell viability at 100 uM after 72 hrs by CellTiter-Blue assay. It counts as cell-based. The settings on record: arpe-19, 72 h. The procedure, abridged:
as §2

Data set [17] relates to ARPE-19. Nature of the data set: Cytotoxicity against human ARPE19 cells up to 100 uM over 72 hrs by CellTiter-Blue assay. The following applies: arpe-19, 72 h. It counts as cell-based. Summed up:
as §2

The nature of data set [18]: Hydrolytic stability of compound in D2O/5% DMSO-d6 solvent at 500 uM after 1 hr by 1H-NMR spectroscopy. It counts as physicochemical. The procedure, abridged: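 1H NMR in D2O: prochelator at 500 μM with 5% DMSO-d6, or at 200 μM with 2% DMSO-d6, equilibrated 1 h before spectra; activation by H2O2 added to 25 mM final (10 mM in the 200 μM case), reacting 12 h; aromatic peaks integrated.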

The nature of data set [19]: Solubility of the compound in aqueous buffer at >50 uM. It counts as physicochemical.
For data set [20], the system named is ARPE-19. Nature of the data set: Cytoprotective activity against H2O2-induced oxidative stress in human ARPE19 cells up to 100 uM pretreated for 5 hrs followed by H2O2-stimulation and measured after 19 hrs by CellTiter-Blue assay. It counts as functional, cell-based. Summed up:
as §3

The nature of data set [21]: Hydrolytic stability in PBS of pH 7.4 at 50 uM after 1 hr by UV-Vis spectrophotometric analysis. It counts as physicochemical. The settings on record: buffer, pH 7.4, 1 h.
The subject of data set [22] is ARPE-19. Briefly: Cytoprotective activity against paraquat-induced oxidative stress in human ARPE19 cells assessed as cell viability restoration at 100 uM after 48 hrs relative to control. It counts as functional. The procedure, abridged:
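ARPE-19 cells were grown to confluence in 1:1 DMEM/F12 with 10% FBS at 37 °C and 5% CO2, then washed with MEM. Cells were co-incubated in MEM with 10 mM paraquat plus compound for 48 h, with no pre-incubation step. Viability was read by CellTiter-Blue and expressed as % of the untreated MEM-only control. Triplicate runs, SD.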

Data set [23] in a line: Cytotoxicity against rat H9c2 cells after 72 hrs by neutral red uptake assay. The settings on record: read-out: TC50. It counts as cell-based.

For `CC1(C)OB(c2cc3c(cc2/C=N/NC(=O)c2ccncc2)OCO3)OC1(C)C`, the remaining at 24 h, 200 µM in data set [1] amounted to 45%. Moreover, the Activity entry with ARPE-19 [2] was “Non-Toxic”; in [3], 75%; in the data set on ARPE-19 [6] it was “Dose-dependent effect”; in the data set with ARPE-19 [7] it was “Non-Toxic”. Further, the Stability entry in [4] is “Tde”. Besides, in [5], the remaining at 1 h, 200 µM was determined as 80%. Further, the K in data set [8] was 8 ×10⁻⁶ M. For the same molecule, the outcome in [9] was inactive. For the same molecule, in the data set on ARPE-19 [10], the result was Active.
Turning to `CC1(C)OB(c2ccccc2/C=N/NC(=S)Nc2ccccc2)OC1(C)C`, the Activity result in the data set on ARPE-19 [2] is reported as “Non-Toxic”. For the same molecule, the outcome (in data set [3]; in the data set with ARPE-19 [11]; in data set [9]) was inactive. Besides, the outcome in the data set with ARPE-19 [12] was Active.
With `O=C(N/N=C/c1ccccc1O)c1ccncc1` [SALINAZID], the figures for the Activity result (in the data set on ARPE-19 [2]; in data set [9]) were “Non-Toxic” and over 90%, respectively. Moreover, the log(activity) in data set [13] is -23.
On to `COc1ccc(B2OC(C)(C)C(C)(C)O2)c(/C=N/NC(=O)c2ccncc2)c1`, for which the Activity result in the data set with ARPE-19 [2] was “Non-Toxic”; in data set [3] it was 60%; in the data set on ARPE-19 [16] it was 20%; with ARPE-19 [17], “Toxic”. Further, the remaining at 24 h, 500 µM in [14] is 67%. For the same molecule, the viability at 100 µM with ARPE-19 [15] was 30%. Further, the Stability result in data set [4] is recorded as “Tde”. Moreover, the K in data set [8] amounted to 1.1 ×10⁻⁵ M. The result in [9] was inactive. In addition, the remaining at 1 h, 500 µM in data set [18] (D2O/5% DMSO-d6, read-out: Stability) came to 85%. Moreover, in the data set on ARPE-19 [10], the result was Active.
Turning to `CC1(C)OB(c2ccccc2/C=N/NC(=O)c2ccncc2)OC1(C)C`, the Activity entry is “Non-Toxic” in the data set with ARPE-19 [2], 50% in data set [3] and “Non-Toxic” in the data set on ARPE-19 [7]. Besides, the outcome (in the data set with ARPE-19 [11]; in data set [9]) was inactive. In the data set with ARPE-19 [12], the result was Active. In [8], the K is 1.5 ×10⁻⁵ M.
Take `Oc1ccccc1/C=N/NC(=S)Nc1ccccc1`: in the data set with ARPE-19 [2], the Activity result is “Non-Toxic”. Moreover, the outcome in data set [9] was inactive.
`COc1ccc(/C=N/NC(=O)c2ccncc2)c(O)c1`: the solubility entry in [19] is listed as “Insoluble”.
In the case of `COc1ccc(O)c(/C=N/NC(=O)c2ccncc2)c1`, the values for the Activity entry (in the data set on ARPE-19 [2]; in data set [9]) were “Non-Toxic” and over 90%, respectively.
Turning to `COc1ccc(/C=N/NC(=O)c2ccncc2)cc1B1OC(C)(C)C(C)(C)O1`, the Activity entry in the data set on ARPE-19 [2] is “Non-Toxic”. Also, the outcome (in [3]; in the data set on ARPE-19 [11]; in the data set with ARPE-19 [20]; in [9]) was inactive. Further, the Stability result in data set [21] is listed as “Stable”; in data set [18] (1 h, 500 µM), “Stable”.
Consider `C/C(=N\NC(=O)c1ccncc1)c1ccccc1OCc1ccc(B2OC(C)(C)C(C)(C)O2)cc1`, for which the Activity is 40% in the data set with ARPE-19 [22], “Dose-dependent effect” with ARPE-19 [6] and 25% in the data set on ARPE-19 [16]. For the same molecule, the CC50 at 72 h in data set [23] came to 37.1 µM.
`COc1ccc(/C=N/NC(=O)c2cccnc2)c(B2OC(C)(C)C(C)(C)O2)c1`: the Activity result in the data set on ARPE-19 [2] is given as “Non-Toxic”. Also, the outcome in [3] and in data set [9] was inactive.
For `CNC(=S)N/N=C/c1ccccc1O`, the Activity result with ARPE-19 [2] is reported as “Non-Toxic”. Also, the result (in the data set on ARPE-19 [20]; in data set [9]) was inactive.
Consider `CNC(=S)N/N=C/c1ccccc1B1OC(C)(C)C(C)(C)O1`, for which the Activity entry in the data set with ARPE-19 [2] was “Non-Toxic”. Also, the outcome (in data set [3]; in the data set on ARPE-19 [20]; in [9]) was inactive.
On to `O=C(N/N=C/c1ccc(Cl)cc1B(O)O)c1ccncc1`, for which, in the data set with ARPE-19 [2], the Activity result is on record as “Non-Toxic”. The outcome in data set [3] and in [9] was inactive.
For the molecule `COc1ccc(/C=N/NC(=O)c2cccnc2)c(O)c1`, the Activity entry with ARPE-19 [2] was “Non-Toxic”; in data set [9], over 90%.
